TAAR1 agonist: human TAAR1 agonists, primary screen, Fluo-8 calcium fluorescence, CHO RD-HGA16 cells. Trace amine-associated receptor 1 (Homo sapiens), Q96RJ0. vehicle wells 0%, saturating PEA agonist 100%. activation, % at 3 µM. actives 0.99% (n = 360,000). AID 624467, 2012;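 active means activation above the mean activation of all test compounds in the run plus 3 SD, cut at about 38% in these data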
Target sequence (Q96RJ0 whole entry, looked up): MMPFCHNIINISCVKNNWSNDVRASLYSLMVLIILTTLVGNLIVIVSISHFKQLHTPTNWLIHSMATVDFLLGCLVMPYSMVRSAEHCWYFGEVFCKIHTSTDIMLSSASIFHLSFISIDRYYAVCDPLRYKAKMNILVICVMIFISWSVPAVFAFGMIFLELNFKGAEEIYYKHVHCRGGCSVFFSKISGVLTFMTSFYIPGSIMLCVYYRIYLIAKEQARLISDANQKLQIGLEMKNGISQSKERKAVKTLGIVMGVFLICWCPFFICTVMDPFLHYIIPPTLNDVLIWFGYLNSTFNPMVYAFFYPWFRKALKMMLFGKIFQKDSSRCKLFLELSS
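Test system: RD-HGA16 (CHO) cells co-expressing Gα16 and hTAAR1 / Benchmarks: DMSO vehicle as 0%, PEA at EC100 as 100% / Repeats: no replicates (n 1) / Measure: % activation from peak over basal fluorescence ratio, DMSO-to-PEA scaled / Timing: 17-24 h plating, Fluo-8 75 min 37 °C, 30 min RT / Technique: kinetic Fluo-8 calcium fluorescence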
TAAR1 antag: human TAAR1 antagonists, primary screen, Fluo-8 calcium fluorescence, CHO RD-HGA16 cells. Trace amine-associated receptor 1 (Homo sapiens), Q96RJ0. antagonist. inhibition, % at 3 µM. actives 1.5% (n = 360,000). AID 624466, 2012;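 active means inhibition above a per-plate cutoff, the mean inhibition of test compounds on that plate plus 3 SD, cut at about 49% in these data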
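Test system – hTAAR1-expressing CHO RD-HGA16 cells, Gα16-coupled · Also added – β-PEA at EC80 concentration, post-compound challenge · Compound – 3 µM, single point · Incubation – dye loading 75 min at 37 °C, then 30 min room temperature · Measured by – Fluo-8 intracellular calcium dye fluorescence, real-time kinetic reads · Benchmarks – vehicle and agonist controls · Replicates – singlicate, one well per test compound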
OX1R antag-1: OX1R (HCRTR1) antagonists, primary screen, fluorescence, CHO/OX1R cells, Fluo-8 calcium, orexin A; AID 434989, 2010; actives 0.43% (n = 330,000); Orexin/Hypocretin receptor type 1 (Homo sapiens), O43613; Fluo-8 calcium fluorescence; inhibition, % at 5 µM;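 active means inhibition above its plate's threshold, mean inhibition of all tested compounds on the plate plus 3 SD, cut at about 37% in these data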
Target sequence (O43613 whole entry, looked up): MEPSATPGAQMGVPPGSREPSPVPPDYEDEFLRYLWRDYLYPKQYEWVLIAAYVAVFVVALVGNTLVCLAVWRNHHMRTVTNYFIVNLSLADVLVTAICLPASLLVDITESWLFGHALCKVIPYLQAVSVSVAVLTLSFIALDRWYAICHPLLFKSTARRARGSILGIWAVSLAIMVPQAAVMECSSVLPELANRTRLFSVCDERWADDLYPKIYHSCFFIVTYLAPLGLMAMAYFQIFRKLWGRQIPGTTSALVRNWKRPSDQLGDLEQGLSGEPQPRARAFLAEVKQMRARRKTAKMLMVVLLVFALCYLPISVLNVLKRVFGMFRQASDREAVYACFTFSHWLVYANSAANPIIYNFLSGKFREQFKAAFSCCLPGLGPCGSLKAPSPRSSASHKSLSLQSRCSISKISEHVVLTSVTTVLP
GPR7 antagonist: GPR7 receptor antagonists, primary screen, cell-based, fluorescence, single concentration; Neuropeptides B/W receptor type 1 (Homo sapiens), P48145; GPR7-expressing cells, fluorescence antagonist assay; inhibition, % at 4.4 µM; actives 1.1% (n = 290,000); AID 1861, 2009; in the data active means inhibition above about 16%, passing the limit was not always enough;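 further: cells stimulated with the agonist NPW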
OX1R antag-2: antagonists of human orexin 1 receptor (OX1R); OX1R-expressing cells, FRET antagonist read-out; inhibition, % at 6.6 µM; actives 1.8% (n = 330,000); in the data active means inhibition mostly above about 38%, no sharp cut-off; inactive means mostly below about 40%
CHO parental Ca: ATP-evoked calcium signal inhibitors, parental CHO, primary screen, counter-screen for OX1R antagonist project, cell-based, fluorescence, Fluo-8 calcium dye | parental CHO-K1, ATP-induced calcium, Fluo-8 fluorescence | inhibition, % at 5.6 µM | actives 0.63% (n = 330,000);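 active means inhibition above that plate's mean sample inhibition plus 3 SD, cut at about 26% in these data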
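Material: parental CHO cells / Compound: single nominal dose of 5.6 µM per compound / Signal: Fluo-8 fluorescence / Replicates: singlicate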
TAAR1 ag conf: human TAAR1 agonists, retest of hits, confirmation, Fluo-8 calcium fluorescence, CHO RD-HGA16 cells. AID 651783, 2012. scaled: DMSO 0%, maximal phenethylamine 100%. activation, % at 3 µM. shares compounds with TAAR1 agonist. actives 82% (n = 2,400);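 active means activation above a cutoff set at the run's mean compound activation plus 3 SD, cut at about 39% in these data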
Ga16 ag counter: nonselective calcium mobilization agonists, CHO-Ga16 cells, counter-screen for hTAAR1 agonist project, cell-based, fluorescence, CHO-Ga16 parental line. Fluo-8 calcium fluorescence; normalized to maximal ATP response, DMSO zero. activation, % at 3 µM. shares compounds with TAAR1 agonist. actives 50% (n = 2,400). AID 651787, 2012;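 active means activation above the run cutoff, the mean activation over all tested wells plus 3 SD, cut at about 12% in these data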
TAAR1 desens: TAAR1 desensitization by agonist hits, confirmation, counter-screen for TAAR1 agonist project, cell-based, fluorescence, tachyphylaxis; shares compounds with TAAR1 agonist; CHO RD-HGA16 hTAAR1, Fluo-8 calcium, beta-PEA response inhibition; inhibition, % at 3 µM; actives 46% (n = 2,400);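 active means inhibition above the run cutoff, the mean inhibition of all test compounds plus 3 SD, cut at about 49% in these data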;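 further: beta-PEA stimulus applied at its EC80; loss of beta-PEA calcium signal after compound pretreatment read as receptor desensitization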
Ga16 antag count: inhibition of ATP-evoked calcium response in CHO-Ga16 cells, counter-screen for TAAR1 agonist project, cell-based, fluorescence. shares compounds with TAAR1 agonist. CHO-Ga16 ATP-induced calcium, Fluo-8 fluorescence. inhibition, % at 3 µM. actives 39% (n = 2,400);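 active means inhibition above the plate's mean compound inhibition plus 3 SD, computed per plate, cut at about 22% in these data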
A number is an active result; . = inactive; / = no result shown. Compounds with a hit are over-represented: about 4.5% of the library has one in this group of screens.

SMILES | TAAR1 agonist | TAAR1 antag | OX1R antag-1 | GPR7 antagonist | OX1R antag-2 | CHO parental Ca | TAAR1 ag conf | Ga16 ag counter | TAAR1 desens | Ga16 antag count
O=[N+]([O-])c1ccc(S(=O)(=O)NN=Cc2ccc(Cl)c(Cl)c2)cc1 | . | . | / | / | / | / | / | / | / | /
COc1cccc2cc(C(=O)c3ccc([N+](=O)[O-])cc3)oc12 | . | . | . | . | . | . | / | / | / | /
C[n+]1ccccc1/C=C/c1ccc(C#N)cc1 | . | . | . | . | . | . | / | / | / | /
Cc1cc(N/N=C/c2cccc(Cl)c2)nc(NCc2ccccc2)n1 | . | . | . | . | . | . | / | / | / | /
CCC(C)NS(=O)(=O)c1cc2c3c(c1)CCC(=O)N3CCC2 (stereo not drawn) | . | . | . | . | . | . | / | / | / | /
COC(=O)C1=C(C)N(Cc2ccccc2C(F)(F)F)C(=NCc2ccccc2C(F)(F)F)NC1c1cccc(C(F)(F)F)c1 (stereo not drawn) | . | . | / | / | / | / | / | / | / | /
COc1ccccc1NC(=O)Nc1nc(CC(=O)Nc2cccc(F)c2)cs1 | . | . | . | / | . | . | / | / | / | /
Cc1cccc(NC(=O)COC(=O)c2cc3ccccc3oc2=O)c1 | . | . | . | . | . | . | / | / | / | /
CC1CCCN(CCC(=O)c2ccc(Br)cc2)C1 (stereo not drawn) | 75.0 | . | . | . | . | . | 92.8 | . | 57.4 | .
Cc1ccc(/C=N/NC(=O)c2nnn(-c3nonc3N)c2-c2cccs2)cc1 | 131.1 | 77.6 | . | . | . | . | 128.7 | 96.1 | 79.0 | 42.5
Cc1ccc(S(=O)(=O)N2C[C@@H](C)[C@]3(C2)[C@H](O)[C@H](OC(=O)NCc2ccccc2F)C[C@H]2C(=O)N(c4ccccc4)C(=O)[C@H]23)cc1 | . | . | / | / | / | / | / | / | / | /
COc1ccc2c(OC)cc(=O)n(C)c2c1 | 68 | . | . | . | . | . | . | . | . | .
O=C(Nc1ccc(N2CCCC2)cc1)c1ccc(Br)o1 | . | . | . | . | . | . | / | / | / | /
CCC1CN(C(=O)N2CCC(C(=O)NCc3ccccc3C)CC2)c2ccccc2O1 (stereo not drawn) | . | . | . | . | . | . | / | / | / | /
Nc1nonc1-n1nnc(C(=O)N/N=C/c2cccc(F)c2)c1-c1ccccc1 | 55.5 | . | . | . | . | . | 38.5 | 18.5 | . | .
CC1(c2ccc(OC(F)F)cc2)NC(=O)N(/N=C/c2c(O)ccc3ccccc23)C1=O (stereo not drawn) | 64 | 54 | . | . | . | . | 68 | 48 | 73 | 59
CC(=O)OCC(=O)N1CCN(C(=O)C(=O)c2cccc(C(F)(F)F)c2)CC1 | . | . | / | / | / | / | / | / | / | /
COc1cccc(-c2nc(CS(=O)CC(=O)NCCc3ccccc3)c(C)o2)c1 (stereo not drawn) | 48.9 | . | . | . | . | . | 51.5 | . | . | .
COc1ccccc1OCCNS(=O)(=O)c1ccc2oc3ccccc3c2c1 | . | . | . | . | . | . | / | / | / | /
Cc1nc(-c2ccccc2)sc1C(=O)Nc1ccccc1F | . | . | . | . | . | . | / | / | / | /
Cc1cc(C)n(-c2nc3ccccc3nc2NCCc2ccccc2)n1 | 61 | . | . | . | . | . | . | . | . | .
COc1cc(C(C)=O)ccc1OCC(O)CNCC(O)c1ccccc1 (stereo not drawn) | 91.0 | . | . | . | . | . | 97.9 | . | 73.6 | .
Cc1ccc2nc(SCC(=O)c3ccc4c(c3)OCO4)[nH]c2c1 | . | . | . | . | . | . | / | / | / | /
CCCCN(C=O)c1c(CC)nc2c(OCc3cccc(Cl)c3)cccn12 | . | . | / | / | / | / | / | / | / | /
Cc1ccc(/C=C/C(=O)c2ccc([N+](=O)[O-])o2)cc1 | . | . | . | / | . | . | / | / | / | /
SMILES | TAAR1 agonist | TAAR1 antag | OX1R antag-1 | GPR7 antagonist | OX1R antag-2 | CHO parental Ca | TAAR1 ag conf | Ga16 ag counter | TAAR1 desens | Ga16 antag count
COc1ccccc1-c1ccc2c(c1)O[C@@H](CN(C)C(=O)c1ccncc1)[C@H](C)CN([C@@H](C)CO)S2(=O)=O | . | . | / | / | / | / | / | / | / | /
Cc1ccc(CNC(=O)C(NS(=O)(=O)c2cccc3nsnc23)C(C)C)cc1 (stereo not drawn) | . | . | . | . | . | . | / | / | / | /
Cc1nc2ccc(C(=O)NCCCn3ccnc3)cn2c1N(C)C(=O)CCc1ccccc1 | . | . | / | / | / | / | / | / | / | /
Cc1ccc(C(=O)Nc2ccsc2C(=O)O)cc1 | . | . | . | . | . | . | / | / | / | /
O=C1c2cccc3cc([N+](=O)[O-])cc(c23)C(=O)N1CCN1CCCC1 | . | . | / | . | / | / | / | / | / | /
Cc1ccccc1OCCC(=O)Nc1cc(S(=O)(=O)N2CCOCC2)ccc1OC(C)C | . | . | . | . | . | . | / | / | / | /
Cc1ccccc1CS(=O)(=O)Cc1ccc(C(=O)NCCc2ccccc2)o1 | 72 | . | . | . | . | . | 48 | . | . | 22
COc1cccc(CN2CCNC(=O)C2CC(=O)N2CCOc3ccccc3C2)c1OC (stereo not drawn) | 66.2 | . | . | . | . | . | 72.7 | . | . | .
COc1ccccc1OCCNC(=O)C1CC(=O)N(Cc2ccc(C)cc2)C1 (stereo not drawn) | . | . | . | / | . | . | / | / | / | /
Cc1cccn2c(CNCC3OCCc4ccccc43)c(C(=O)N3CCCCC3)nc12 (stereo not drawn) | 69 | . | . | . | . | . | 74 | . | 61 | .
CCC(C)c1ccc(NC(=S)NC2CCN(Cc3ccccc3)CC2)cc1 (stereo not drawn) | 57.9 | . | . | . | . | . | 45.0 | 19.1 | . | 26.8
COc1ccc(C(=O)NNC(=S)NC(=O)C(C)(C)C)cc1 | 145 | 98 | 62 | . | . | 58 | 106 | 90 | . | 44
CC(=O)c1ccc(N2CCN(C(=O)c3ccc(Cn4c(=S)[nH]c5ccc(N6CCOCC6)cc5c4=O)cc3)CC2)cc1 | 53 | . | . | . | . | . | . | . | . | .
Cc1ccccc1CCNC(=O)c1ccc(Cl)c(S(=O)(=O)N2CC(C)OC(C)C2)c1 (stereo not drawn) | 59 | . | . | / | . | . | . | . | . | 27

Assay outcomes as filed in PubChem.
